# Results: ChEMBL document CHEMBL3769317, “Aminothiazoles as Potent and Selective Sirt2 Inhibitors: A Structure-Activity Relationship Study” (J Med Chem, 2016)
# Molecular target: T1, NAD-dependent protein deacetylase sirtuin-1 (Homo sapiens) (UniProt Q96EB6)
# T1 sequence (whole entry): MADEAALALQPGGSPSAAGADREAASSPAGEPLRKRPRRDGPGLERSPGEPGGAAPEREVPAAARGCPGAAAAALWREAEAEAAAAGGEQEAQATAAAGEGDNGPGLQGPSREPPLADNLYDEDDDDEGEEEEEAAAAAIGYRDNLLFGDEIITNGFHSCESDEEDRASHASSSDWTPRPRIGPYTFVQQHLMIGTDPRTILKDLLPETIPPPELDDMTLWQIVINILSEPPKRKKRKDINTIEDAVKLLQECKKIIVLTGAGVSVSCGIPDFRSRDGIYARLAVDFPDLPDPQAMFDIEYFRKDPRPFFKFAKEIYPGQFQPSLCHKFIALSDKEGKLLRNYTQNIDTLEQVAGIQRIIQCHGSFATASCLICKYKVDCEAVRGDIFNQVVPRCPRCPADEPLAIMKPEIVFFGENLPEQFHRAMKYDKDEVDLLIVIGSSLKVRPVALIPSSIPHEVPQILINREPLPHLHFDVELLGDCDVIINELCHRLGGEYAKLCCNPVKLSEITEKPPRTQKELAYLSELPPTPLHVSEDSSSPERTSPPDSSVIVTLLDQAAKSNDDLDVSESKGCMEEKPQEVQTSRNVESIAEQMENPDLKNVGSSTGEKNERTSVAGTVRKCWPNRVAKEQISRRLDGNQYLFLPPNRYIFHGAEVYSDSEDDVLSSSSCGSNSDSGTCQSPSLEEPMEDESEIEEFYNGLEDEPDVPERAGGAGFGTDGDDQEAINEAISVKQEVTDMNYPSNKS
# Assay: Inhibition of GST-tagged human SIRT1 (133 to 747 amino acids) using ZMAL as substrate at 200 uM after 4 hrs by fluorescence-based microplate reader method
row,SMILES,inhibition
1,Cc1cc(C)nc(SCC(=O)Nc2nnc(Cc3cccc4ccccc34)s2)n1,< 10%
2,Cc1cc(C)nc(SC(C)C(=O)Nc2ncc(Cc3ccc(-c4ccccc4)cc3)s2)n1 (racemic),14%
3,CCC(Sc1nc(C)cc(C)n1)C(=O)Nc1ncc(Cc2cccc3ccc(Cl)cc23)s1 (racemic),< 10%
4,COc1ccc(Cc2cnc(NC(=O)CSc3nc(C)cc(C)n3)s2)cc1,< 10%
5,CC(=O)Nc1ncc(C)s1,< 10%
6,CCOc1cccc(Cc2cnc(NC(=O)CSc3nc(C)cc(C)n3)s2)c1,< 10%
7,CCc1cc(CC)nc(SCC(=O)Nc2ncc(Cc3cccc(C)c3)s2)n1,< 10%
8,Cc1cc(C)nc(SCC(=O)Nc2ncc(Cc3cccc4cc(Cl)ccc34)s2)n1,20%
9,NC(=O)c1ccc[n+](CC(=O)Nc2ncc(Cc3cccc4ccccc34)s2)c1,39%
10,Nc1ccccc1SCC(=O)Nc1ncc(Cc2cccc3ccccc23)s1,< 10%
11,Cc1cc(C)nc(SCC(=O)Nc2nc(-c3ccc4ccccc4c3)cs2)n1,23%
12,CCc1cc(CC)nc(SCC(=O)Nc2ncc(Cc3ccc(-c4ccccc4)cc3)s2)n1,10%
13,CCC(Sc1nc(C)cc(C)n1)C(=O)Nc1ncc(Cc2cccc3ccccc23)s1 (racemic),35%
14,Cc1ccc(Cc2cnc(NC(=O)CSc3nc(C)cc(C)n3)s2)cc1,16%
15,Cc1cc(C)nc(SCC(=O)Nc2nnc(C(F)(F)F)s2)n1,12%
16,CCc1cc(CC)nc(SC(C)C(=O)Nc2ncc(Cc3ccc(OC)cc3)s2)n1 (racemic),18%
17,Cc1cc(C)nc(SCC(=O)Nc2nnc(Cc3ccccc3)s2)n1,< 10%
18,CCCc1cc(O)nc(SCC(=O)Nc2ncc(Cc3cccc4ccccc34)s2)n1,22%
19,COc1ccc(Cc2cnc(NC(=O)/C=C/c3ccco3)s2)cc1,28%
20,CCc1cc(CC)nc(SCC(=O)Nc2ncc(Cc3ccc(Cl)cc3)s2)n1,18%
21,O=C(CSc1nc(-c2ccccc2)cc(-c2ccccc2)n1)Nc1ncc(Cc2ccc(Cl)cc2)s1,11%
22,O=C(CSc1ccc(Cl)cc1)Nc1ncc(Cc2cccc3ccccc23)s1,< 10%
23,Cc1cc(C)nc(SCC(=O)Nc2nnc(Cc3ccc(Br)cc3)s2)n1,< 10%
24,Cc1cc(C)nc(SCC(=O)Nc2ncc(Cc3ccc(Cl)cc3)s2)n1,< 10%
25,O=C(CSc1nnc(-c2ccccc2)c(-c2ccccc2)n1)Nc1nnc(-c2ccccc2)s1,< 10%

row,SMILES,inhibition
1,COc1ccc(Cc2cnc(NC(=O)C(C)Sc3nc(C)cc(C)n3)s2)cc1 (racemic),27%
2,Cc1cc(C)nc(SCC(=O)Nc2ncc(Cc3ccccc3C)s2)n1,14%
3,O=C(CSc1ncccn1)Nc1ncc(Cc2cccc3ccccc23)s1,17%
4,Cc1cc(C)nc(SCC(=O)Nc2nnc(Cc3ccc(Cl)cc3)s2)n1,< 10%
5,Nc1cc(N)nc(SCC(=O)Nc2ncc(Cc3cccc4ccccc34)s2)n1,< 10%
6,Cc1cc(C)nc(S[C@@H](C)C(=O)Nc2ncc(Cc3cccc4ccccc34)s2)n1,< 10%
7,Cc1cc(C)nc(SC(C)C(=O)Nc2ncc(Cc3cccc4ccccc34)s2)n1 (racemic),17%
8,Cc1ccnc(SCC(=O)Nc2ncc(Cc3cccc4ccccc34)s2)n1,< 10%
9,Cc1cccc(Cc2cnc(NC(=O)CSc3nc(C)cc(C)n3)s2)c1,18%
10,O=C(CSc1cccc(O)c1)Nc1ncc(Cc2cccc3ccccc23)s1,< 10%
11,Cc1cc(C)nc(SC(C)C(=O)Nc2ncc(Cc3cccc4ccc(Cl)cc34)s2)n1 (racemic),< 10%
12,Cc1nc(SCC(=O)Nc2ncc(Cc3cccc4ccccc34)s2)nc(C)c1C,< 10%
13,Cc1cc(C)nc(SCC(=O)Nc2ncc(Cc3ccc(-c4ccccc4)cc3)s2)n1,29%
14,Cc1cc(C)nc(SCC(=O)Nc2ncc(Cc3c(C)ccc4ccccc34)s2)n1,< 10%
15,CCOc1ccc2nc(NC(=O)CSc3nc(C)cc(C)n3)sc2c1,16%
16,O=C(CSc1ncccn1)Nc1ncc(Cc2ccccc2)s1,12%
17,CC(Sc1ncccn1)C(=O)Nc1ncc(Cc2cccc3ccccc23)s1 (racemic),21%
18,Cc1cc(C)nc(SCC(=O)Nc2ncc(Cc3ccc4ccccc4c3)s2)n1,< 10%
19,Cc1cc(C)cc(SCC(=O)Nc2ncc(Cc3cccc4ccccc34)s2)c1,16%
20,Cc1cc(C)nc(SCC(=O)N(C)c2ncc(Cc3cccc4ccccc34)s2)n1,< 10%
21,CCc1cc(CC)nc(SCC(=O)Nc2ncc(Cc3cccc4ccccc34)s2)n1,< 10%
22,Cc1cc(C)nc(SCC(=O)Nc2ncc(C(=O)Nc3cccc4ccccc34)s2)n1,< 10%
23,Cc1cc(C)nc(SCC(=O)Nc2ncc(Cc3cccc4ccc(Br)cc34)s2)n1,< 10%
24,Cc1cc(C)nc(S[C@H](C)C(=O)Nc2ncc(Cc3cccc4ccccc34)s2)n1,< 10%

# Molecular target: T2, NAD-dependent protein deacetylase sirtuin-2 (Homo sapiens, UniProt Q8IXJ6)
# T2 sequence (Q8IXJ6 whole entry): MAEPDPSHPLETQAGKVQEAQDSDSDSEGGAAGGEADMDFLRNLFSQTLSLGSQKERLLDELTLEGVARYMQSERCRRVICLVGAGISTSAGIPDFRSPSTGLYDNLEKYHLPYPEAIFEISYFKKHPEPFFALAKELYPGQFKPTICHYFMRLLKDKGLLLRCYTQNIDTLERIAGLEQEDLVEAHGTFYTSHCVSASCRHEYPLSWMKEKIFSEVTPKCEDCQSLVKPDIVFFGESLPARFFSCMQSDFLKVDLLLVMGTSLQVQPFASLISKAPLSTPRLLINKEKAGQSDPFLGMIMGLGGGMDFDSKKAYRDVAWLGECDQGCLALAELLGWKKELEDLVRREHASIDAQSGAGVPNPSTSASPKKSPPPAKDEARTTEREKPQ
# Assay: Inhibition of N-terminal his6-tagged human SIRT2 (25 to 389 amino acids) using ZMAL as substrate after 4 hrs by fluorescence-based microplate reader method
row,SMILES,IC50
1,Cc1cc(C)nc(SCC(=O)Nc2nnc(Cc3cccc4ccccc34)s2)n1,1.89 µM
2,Cc1cc(C)nc(SC(C)C(=O)Nc2ncc(Cc3ccc(-c4ccccc4)cc3)s2)n1 (racemic),33 µM
3,CCC(Sc1nc(C)cc(C)n1)C(=O)Nc1ncc(Cc2cccc3ccc(Cl)cc23)s1 (racemic),0.32 µM
4,CCOc1cccc(Cc2cnc(NC(=O)CSc3nc(C)cc(C)n3)s2)c1,1.33 µM
5,Cc1cc(C)nc(SCC(=O)Nc2ncc(Cc3cccc4cc(Cl)ccc34)s2)n1,0.48 µM
6,NC(=O)c1ccc[n+](CC(=O)Nc2ncc(Cc3cccc4ccccc34)s2)c1,289 µM
7,CCC(Sc1nc(C)cc(C)n1)C(=O)Nc1ncc(Cc2cccc3ccccc23)s1 (racemic),0.54 µM
8,Cc1ccc(Cc2cnc(NC(=O)CSc3nc(C)cc(C)n3)s2)cc1,4.72 µM
9,Cc1cc(C)nc(SCC(=O)Nc2nnc(C(F)(F)F)s2)n1,503 µM
10,CCCc1cc(O)nc(SCC(=O)Nc2ncc(Cc3cccc4ccccc34)s2)n1,127 µM
11,Cc1cc(C)nc(SCC(=O)Nc2nnc(Cc3ccc(Br)cc3)s2)n1,168 µM
12,Cc1cc(C)nc(SCC(=O)Nc2ncc(Cc3ccc(Cl)cc3)s2)n1,3.4 µM
13,O=C(CSc1nnc(-c2ccccc2)c(-c2ccccc2)n1)Nc1nnc(-c2ccccc2)s1,19.9 µM
14,COc1ccc(Cc2cnc(NC(=O)C(C)Sc3nc(C)cc(C)n3)s2)cc1 (racemic),14.6 µM
15,O=C(CSc1ncccn1)Nc1ncc(Cc2cccc3ccccc23)s1,2.34 µM
16,Cc1cc(C)nc(SCC(=O)Nc2nnc(Cc3ccc(Cl)cc3)s2)n1,30.9 µM
17,Cc1cc(C)nc(S[C@@H](C)C(=O)Nc2ncc(Cc3cccc4ccccc34)s2)n1,0.26 µM

row,SMILES,IC50
1,Cc1cc(C)nc(SC(C)C(=O)Nc2ncc(Cc3cccc4ccccc34)s2)n1 (racemic),0.42 µM
2,Cc1ccnc(SCC(=O)Nc2ncc(Cc3cccc4ccccc34)s2)n1,1.45 µM
3,Cc1cccc(Cc2cnc(NC(=O)CSc3nc(C)cc(C)n3)s2)c1,1.64 µM
4,O=C(CSc1cccc(O)c1)Nc1ncc(Cc2cccc3ccccc23)s1,143 µM
5,Cc1cc(C)nc(SC(C)C(=O)Nc2ncc(Cc3cccc4ccc(Cl)cc34)s2)n1 (racemic),0.54 µM
6,Cc1nc(SCC(=O)Nc2ncc(Cc3cccc4ccccc34)s2)nc(C)c1C,15 µM
7,Cc1cc(C)nc(SCC(=O)Nc2ncc(Cc3ccc(-c4ccccc4)cc3)s2)n1,164 µM
8,Cc1cc(C)nc(SCC(=O)Nc2ncc(Cc3c(C)ccc4ccccc34)s2)n1,0.31 µM
9,CCOc1ccc2nc(NC(=O)CSc3nc(C)cc(C)n3)sc2c1,77.8 µM
10,CC(Sc1ncccn1)C(=O)Nc1ncc(Cc2cccc3ccccc23)s1 (racemic),1.92 µM
11,Cc1cc(C)cc(SCC(=O)Nc2ncc(Cc3cccc4ccccc34)s2)c1,207 µM
12,Cc1cc(C)nc(SCC(=O)N(C)c2ncc(Cc3cccc4ccccc34)s2)n1,> 100 µM
13,CCc1cc(CC)nc(SCC(=O)Nc2ncc(Cc3cccc4ccccc34)s2)n1,45.6 µM
14,Cc1cc(C)nc(SCC(=O)Nc2ncc(C(=O)Nc3cccc4ccccc34)s2)n1,33 µM
15,Cc1cc(C)nc(SCC(=O)Nc2ncc(Cc3cccc4ccc(Br)cc34)s2)n1,0.21 µM
16,Cc1cc(C)nc(S[C@H](C)C(=O)Nc2ncc(Cc3cccc4ccccc34)s2)n1,9.77 µM

# Molecular target: T3, NAD-dependent protein deacetylase sirtuin-2 (Homo sapiens) (UniProt Q8IXJ6)
# T3 sequence (whole entry): T2 sequence (Q8IXJ6 whole entry)
# Assay: Inhibition of N-terminal his6-tagged human SIRT2 (25 to 389 amino acids) using ZMAL as substrate at 50 uM after 4 hrs by fluorescence-based microplate reader method
# How it was run: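 Fluorogenic deacetylation assay: hSirt1 133-747 or hSirt2 25-389 in 50 mM Tris, 137 mM NaCl, 2.7 mM KCl, pH 8.0, with NAD+ 500 µM and ZMAL (Cbz-Lys(acetyl)-AMC) 10,5 µM final, inhibitor in DMSO (5% v/v final). Control conversion kept near 15-30%. 4 h at 37 °C, then trypsin/nicotinamide stop for 20 min at 37 °C. Fluorescence read at 390/460 nm. % inhibition taken against no-inhibitor controls. At least duplicates.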
row,SMILES,inhibition
1,COc1ccc(Cc2cnc(NC(=O)CSc3nc(C)cc(C)n3)s2)cc1,48%
2,CC(=O)Nc1ncc(C)s1,< 10%
3,CCc1cc(CC)nc(SCC(=O)Nc2ncc(Cc3cccc(C)c3)s2)n1,< 10%
4,Nc1ccccc1SCC(=O)Nc1ncc(Cc2cccc3ccccc23)s1,36%
5,Cc1cc(C)nc(SCC(=O)Nc2nc(-c3ccc4ccccc4c3)cs2)n1,35%
6,CCc1cc(CC)nc(SCC(=O)Nc2ncc(Cc3ccc(-c4ccccc4)cc3)s2)n1,31%
7,CCc1cc(CC)nc(SC(C)C(=O)Nc2ncc(Cc3ccc(OC)cc3)s2)n1 (racemic),40%
8,Cc1cc(C)nc(SCC(=O)Nc2nnc(Cc3ccccc3)s2)n1,18%
9,COc1ccc(Cc2cnc(NC(=O)/C=C/c3ccco3)s2)cc1,18%
10,CCc1cc(CC)nc(SCC(=O)Nc2ncc(Cc3ccc(Cl)cc3)s2)n1,38%
11,O=C(CSc1nc(-c2ccccc2)cc(-c2ccccc2)n1)Nc1ncc(Cc2ccc(Cl)cc2)s1,46%
12,O=C(CSc1ccc(Cl)cc1)Nc1ncc(Cc2cccc3ccccc23)s1,< 10%
13,Cc1cc(C)nc(SCC(=O)Nc2ncc(Cc3ccccc3C)s2)n1,52%
14,Nc1cc(N)nc(SCC(=O)Nc2ncc(Cc3cccc4ccccc34)s2)n1,25%
